Tests used:
[1] = type: in vivo, athymic nude mice bearing MDA-MB-231 tumors; settings: IP, Alexa 700-labelled KLAK PA
Procedure, shortened: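 Female athymic nude mice carried orthotopic MDA-MB-231 mammary tumours. Dialysed Alexa 700-conjugated PA (20 mg/kg, 1.8 mM; 2.5 μg dye) was given ip, ± 27 mg/kg coassembled PEG PA. Plasma was collected by tail bleed or terminal cardiac puncture, spun 10 000 rpm for 10 min, and read on a plate reader. Paraformaldehyde-fixed tissues were imaged as average radiant efficiency; n = 6 per time point.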

[2] = Complete blood count and metabolic profiling 24 h after PA administration; type: in vivo, mice; settings: 24 h after administration
Procedure, shortened: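 Blood was drawn from mice 24 h after PA or PBS administration and sent to an external laboratory for complete blood count and metabolic profiling. Groups were compared by two-way ANOVA with Bonferroni post-tests.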

[3] = Small angle X-ray scattering; type: physicochemical; settings: 2 mM; -1 indicative of cylinders, -2 possibly bundling
Procedure, shortened: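 Synchrotron SAXS used 15 keV X-rays from a double-crystal monochromator and an offset CCD to cover a wide angle range. Samples at 2 mM were held in 1.5 mm quartz capillaries; incident flux was about 10^12 photons/s. Intensity was plotted on a relative scale against q = (4π/λ) sin(θ/2).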

[4] = 1H diffusion ordered spectroscopy; type: physicochemical; settings: DOSY, D2O, ambient temperature; 5 mM KLAK PA alone or 2.5 mM KLAK PA and 2.5 mM PEG PA
Procedure, shortened: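 Coassembled by dissolving each PA separately in HFIP, mixing at least 15 min, lyophilizing, redissolving in water and lyophilizing again. 1H DOSY at 600 MHz and ambient temperature in 99.9% D2O, at constant total PA of 5 mM (single PA) or 2.5 mM + 2.5 mM (mixed). 32 points were acquired with a 7 μs 90-degree pulse.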

[5] = Cryogenic and conventional TEM of nanostructures; type: physicochemical; settings: cryo-TEM
Procedure, shortened: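 For conventional TEM, samples were drop-cast on carbon-coated copper grids and stained with 2% aqueous uranyl acetate. For cryo-TEM, grids were blotted at 95% humidity and plunged into liquid ethane. Both were imaged at 100 keV.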

In the case of palmitoyl-A4G3(KLAKLAK)2 [KLAK PA], the observed plasma half-lives ([1]; plasma fluorescence, mice) is reported as “on the order of several hours”, the “tissue localization of fluorescence” value ([1]; tumor bearing mice, IVIS) is reported as “predominantly localized to liver and kidney” and the alkaline phosphatase levels ([2]; compared with PBS treated controls) is reported as “significantly lower”. For the same substance, the blood glucose levels ([2]; mice) was “significantly higher”, the “SAXS slope in the low-q range” value [3] was “approximately -2” and the “diffusion coefficient of KLAK PA (peak at 2.83 ppm)” value [4] was 0.69×10^−10 m^2/s. For the same substance, the fiber diameter [5] was “roughly 10 nm” and the fiber length [5] was “several hundred”.
